EBNA-1 inh = blocks EBNA-1 binding to DNA; EBNA-1 DNA binding, fluorescence polarization; inhibition, % at 14.8 µM; 0.34% of 300,000 active; AID 1950; in the data active = inhibition above about 28%
ARFGAP1 inhibitor = rat ARFGAP1 inhibition | Arfgap1-stimulated ARF1 GTP hydrolysis, GDP FP detection | 0.26% of 360,000 active | inhibition, % at 16.5 µM | Q62848;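 active = inhibition above a per-plate limit, mean inhibition of low control wells plus 3 SD, cut at about 25% in these data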
Target sequence (Q62848 1-136 limits assumed): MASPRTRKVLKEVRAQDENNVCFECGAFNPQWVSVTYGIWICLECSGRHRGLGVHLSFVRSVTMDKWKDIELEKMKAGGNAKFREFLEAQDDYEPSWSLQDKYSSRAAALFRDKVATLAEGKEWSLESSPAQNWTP
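Material: rat Arfgap1 GAP domain (His6, aa 1-136), purified enzyme. Also added: human ARF1(Δ1-17)-GTP substrate. Compound dosing: 16.5 µM single point, 1.26% DMSO. Timing: enzyme reaction 120 min at 25 °C after 20 min preincubation. Signal: GDP detection by fluorescence polarization. Read-out basis: percent inhibition of GAP-stimulated GDP formation, scaled between DMSO and no-Arfgap1 medians.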
ZTA counter = counter-screen for EBNA-1 inhibitors: inhibitors of Epstein-Barr virus ZTA; P03206; 0.15% of 320,000 active; inhibition, % at 11 µM; ZTA-DNA binding, fluorescence polarization; in the data active = inhibition above about 33%
Target sequence (P03206 whole entry, looked up): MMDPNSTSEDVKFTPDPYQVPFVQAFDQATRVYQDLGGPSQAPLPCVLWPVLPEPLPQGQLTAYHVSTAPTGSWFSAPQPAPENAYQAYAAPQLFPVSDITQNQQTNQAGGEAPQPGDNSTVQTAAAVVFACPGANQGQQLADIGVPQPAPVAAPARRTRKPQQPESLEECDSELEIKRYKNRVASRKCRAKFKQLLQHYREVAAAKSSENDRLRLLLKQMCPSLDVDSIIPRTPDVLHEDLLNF
ASAP1 inh = blocks human ASAP1-stimulated Arf1 GTP hydrolysis | inhibition, % at 16.5 µM | GDP FP detection | 0.19% of 360,000 active; in the data active = inhibition above about 25%
ASAP1 GAP conf = confirmation of human ASAP1 inhibitors; AID 624431; shares compounds with ASAP1 inh; inhibition, % at 16.5 µM; ASAP1-stimulated Arf1 GTPase, GDP fluorescence polarization; 37% of 620 active;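 active = mean inhibition over triplicates exceeds the hit threshold derived for the earlier primary screening run, cut at about 25% in these data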
ARFGAP1 confirm = confirmation of rat ARFGAP1 inhibitors; shares compounds with ARFGAP1 inhibitor; ARFGAP1-stimulated ARF1 GTP hydrolysis, GDP tracer FP; inhibition, % at 16.5 µM; 30% of 890 active;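 active = average inhibition over triplicates above the hit cutoff set in the earlier primary screen, cut at about 25% in these data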
A number is an active result; n = inactive; x = not tested or not shown; + = active, no number. This is a sample that favours compounds with a hit; in the whole collection about 0.75% have one here.

SMILES	EBNA-1 inh	ARFGAP1 inhibitor	ZTA counter	ASAP1 inh	ASAP1 GAP conf	ARFGAP1 confirm
CCOc1ccc(C(=O)Nc2cccc(-c3cc4ccccc4oc3=O)c2)cc1[N+](=O)[O-]	n	42	n	26	37	46
Nc1ccc2nc(-c3cccc(-c4nc5ccc(N)cc5[nH]4)n3)[nH]c2c1	n	+	n	+	+	+
O=C(COC(=O)c1ccccc1Cl)Nc1ccc2[nH]c(=O)[nH]c2c1	n	n	n	n	x	x
CC(=O)C1=C(C)N(Cc2ccc(Cl)cc2)C(=S)NC1c1ccc(Cl)cc1 (configuration not stated)	x	n	x	n	x	x
COC(=O)c1ccc(NC(=O)c2cn(-c3ccccc3)nc2-c2ccncc2)cc1	n	30	n	31	51	61
NC(=O)C1CCN(C2=C(Cl)C(=O)c3ccccc3C2=O)CC1	n	29	n	41	n	n
Nc1ccn([C@@H]2O[C@H](C(=O)N[C@H](Cc3ccccc3)C(=O)NCc3cccc4c3OCO4)[C@@H](O)[C@H]2O)c(=O)n1	x	n	x	n	x	x
C[n+]1c(-c2ccc(C=NNC(=O)c3ccc(C(=O)NN=Cc4ccc(-c5cn6ccccc6[n+]5C)cc4)cc3)cc2)cn2ccccc21	x	66	x	42	50	90
Cc1ccc2c(c1)/C(=C/c1ccco1)C(=O)N2	n	n	n	n	x	x
O=C(CN1CCCC1)Nc1c(C(=O)C2CC2)oc2ccccc12	n	n	n	n	x	x
COc1ccc(-c2cc(NC(=O)Cc3c[nH]c4ccccc34)ccc2Nc2cccnc2)c(OC)c1	x	n	x	n	x	x
Cc1ccc([N+](=O)[O-])cc1-c1ccc(/C=C(\C#N)c2[nH]nc(N)c2C#N)o1	n	45	n	41	56	58
CC(NC(=O)OCc1ccccc1)c1ccccc1 (configuration not stated)	n	n	n	n	x	x
CC(=O)c1ccc(S(=O)(=O)N2CCC(NC(=O)Nc3cccc(F)c3)CC2)cc1	n	n	n	n	x	x
Cc1[nH]c2ccccc2c1/C=N/n1cnnc1	n	n	n	n	x	x
CC1(C)CC(NC(=O)c2ccc3c(c2)OCO3)CC(C)(C)N1	n	26	n	n	x	n
N/C(=N\N=C\c1ccnc2ccccc12)SC1CC(=O)N(c2ccc(Br)cc2)C1=O (configuration not stated)	n	n	n	61	88	x
O=C(Nc1nnc(-c2ccc3c(c2)OCCO3)o1)c1ccc(Cc2ccccc2)cc1	n	92.5	n	133.0	138.8	155.3
O=C(CSc1nnnn1-c1ccccc1)Nc1nsc(-c2ccc(Cl)cc2)n1	n	44	n	26	45	58
O=c1c2ccccc2nc(SCc2ccc([N+](=O)[O-])cc2)n1-c1ccccc1	n	n	n	n	x	x
COc1ccc(C(C[N+](=O)[O-])c2c(C)[nH]n(-c3ccccc3)c2=O)cc1 (configuration not stated)	n	25	n	30	n	x
COc1cccc(-n2c(SCC(=O)NCC3CCCO3)nc3c([nH]c4ccccc43)c2=O)c1 (configuration not stated)	n	n	n	n	x	x
CN(C)c1ccc(C=c2c3ccccc3n3c2cc(-c2ccccc2)[n+]3C)cc1	x	n	x	n	x	x
O=C(Nc1cccc(-c2cc3ccccc3oc2=O)c1)c1ccc(Br)o1	n	26.8	n	n	x	n
C=CCCC1CN(Cc2ccc(OC)cc2)S(=O)(=O)c2c(Oc3ccc(C(C)C)cc3)cccc2O1 (configuration not stated)	x	n	x	n	x	x
COc1ccc(/C=C2\SC(=S)N(NS(=O)(=O)c3ccc(C)cc3)C2=O)c(OC)c1	n	n	n	n	x	x
O=C(OCc1ccccc1)N1CCC2CC1c1ccc(N3CCN(Cc4ccccc4)CC3)cc12 (configuration not stated)	x	n	x	n	x	x
COc1ccc(C2CC(=O)C(c3ccc(Br)cc3)=CN2Cc2ccccc2)cc1 (configuration not stated)	x	n	x	n	x	x
COc1ccc(/C=N\NC(=O)c2cc3c(ccc4ccccc43)o2)cc1O	x	28	x	72	96	76

High-throughput results deposited in PubChem by The Scripps Research Institute Molecular Screening Center.
